Results published in PMC4814157 (ACS chemical biology, 2011).
Where a chain is given by its changes, count along the chain named. Entries after “also recorded” stand apart in the source; their conditions may differ.

Tests used:
Scp1 [1] = biological target: T1, Scp1 (Homo sapiens, UniProt Q9GZU7); assay: Concentration-response assay of rabeprazole analogues on Scp1; format: biochemical
T1 sequence (Q9GZU7 77-256): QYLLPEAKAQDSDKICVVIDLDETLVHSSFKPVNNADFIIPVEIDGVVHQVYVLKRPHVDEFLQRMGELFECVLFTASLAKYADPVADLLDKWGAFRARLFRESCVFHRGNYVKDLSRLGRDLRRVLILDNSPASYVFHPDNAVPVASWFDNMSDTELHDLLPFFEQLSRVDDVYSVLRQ

Scp1 [2] = biological target: T1, Scp1; assay: Malachite green assay with CTD-derived phosphorylated peptide; format: biochemical
Outline: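 Human Scp1 (residues 77–256, E. coli BL21(DE3)-expressed, Ni-NTA purified), 5 ng, acting on a 17-mer Ser5-phosphorylated CTD peptide. Reaction ran 3 min at 37 °C, was quenched with malachite green reagent, and read at 620 nm. IC50 used substrate near Km with 0–100 µM inhibitor. Km came from peptide at 0.01–0.4 mM; Ki from peptide titrations without and with inhibitor.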

Scp1 [3] = biological target: T1, Scp1; assay: Differential scanning fluorimetry, thermal stability of Scp1; format: binding; details: 20 µM protein, 100 µM rabeprazole; 57.8 °C in absence of compound
Scp1 V127A mutant = biological target: T2, Scp1 V127A mutant (Homo sapiens, UniProt Q9GZU7, V127A); assay: pNPP assay, Scp1 V127A mutant; format: biochemical
T2 sequence (Q9GZU7 77-256 V127A): T1 sequence (Q9GZU7 77-256) with V51A
Outline: (§1)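 Point mutants of human Scp1 (residues 77–256; E. coli BL21(DE3), Ni-NTA purified), 50 ng each. Each was preincubated with inhibitor 10 min at RT in pH 5.5 Tris-acetate buffer with 10 mM MgCl2, 0.02% Triton X-100, 1% DMSO. pNPP near Km was added and hydrolysis ran 10–15 min at 37 °C. Reactions were quenched with 0.25 N NaOH and read at 410 nm. IC50 was fitted from concentration–response curves (0–100 µM inhibitor).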

Scp1 K157A mutant = biological target: T3, Scp1 K157A mutant (Homo sapiens, UniProt Q9GZU7, K157A); assay: pNPP assay, Scp1 K157A mutant; format: biochemical
T3 sequence (Q9GZU7 77-256 K157A): T1 sequence (Q9GZU7 77-256) with K81A
Outline: as §1

[4] = tested on: Scp1 Tyr158 to Ala mutant; assay: pNPP assay, Scp1 Tyr158 to Ala mutant; format: biochemical, human
Outline: as §1

[5] = biological target: T4, bacteriophage λ Ser/Thr phosphoprotein phosphatase (λPPase) (Escherichia phage lambda, UniProt P03772); assay: Inhibition of λPPase; format: biochemical; details: up to 1 mM concentration (data not shown)
T4 sequence (P03772 1-221): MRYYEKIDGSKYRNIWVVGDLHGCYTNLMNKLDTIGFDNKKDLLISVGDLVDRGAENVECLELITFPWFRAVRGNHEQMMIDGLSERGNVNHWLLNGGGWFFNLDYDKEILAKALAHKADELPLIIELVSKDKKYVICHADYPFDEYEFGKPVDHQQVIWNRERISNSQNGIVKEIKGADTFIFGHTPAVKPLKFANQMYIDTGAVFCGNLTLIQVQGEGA

Scp1 [6] = biological target: T1, Scp1; assay: pNPP assay of Scp1 phosphatase activity; format: biochemical
S. pombe Fcp1 = biological target: T5, S. pombe Fcp1 (Schizosaccharomyces pombe, UniProt Q9P376); assay: pNPP assay, concentration-response on Fcp1; format: biochemical; details: up to 0.1 mM rabeprazole, substrate comparable to Km
T5 sequence (Q9P376 148-641): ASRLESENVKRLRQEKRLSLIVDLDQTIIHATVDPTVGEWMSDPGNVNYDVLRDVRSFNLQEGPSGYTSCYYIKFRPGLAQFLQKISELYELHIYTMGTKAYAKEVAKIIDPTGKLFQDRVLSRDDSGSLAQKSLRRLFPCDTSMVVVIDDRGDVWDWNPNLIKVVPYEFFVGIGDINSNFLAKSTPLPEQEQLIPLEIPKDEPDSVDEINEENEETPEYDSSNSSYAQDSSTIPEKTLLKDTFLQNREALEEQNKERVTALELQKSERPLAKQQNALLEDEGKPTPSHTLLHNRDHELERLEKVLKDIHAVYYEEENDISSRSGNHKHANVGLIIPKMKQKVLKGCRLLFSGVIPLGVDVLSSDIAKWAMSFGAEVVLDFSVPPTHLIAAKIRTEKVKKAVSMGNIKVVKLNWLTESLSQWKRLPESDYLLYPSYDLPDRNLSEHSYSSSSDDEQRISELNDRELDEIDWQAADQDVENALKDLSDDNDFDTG

Scp1 L155A mutant = biological target: T6, Scp1 L155A mutant (Homo sapiens, UniProt Q9GZU7, L155A); assay: pNPP assay, Scp1 L155A mutant; format: biochemical
T6 sequence (Q9GZU7 77-256 L155A): T1 sequence (Q9GZU7 77-256) with L79A
Outline: as §1

human Dullard = biological target: T7, human Dullard (Homo sapiens, UniProt O95476); assay: pNPP assay, concentration-response on Dullard; format: biochemical; details: up to 0.1 mM rabeprazole, substrate comparable to Km
T7 sequence (O95476 46-244): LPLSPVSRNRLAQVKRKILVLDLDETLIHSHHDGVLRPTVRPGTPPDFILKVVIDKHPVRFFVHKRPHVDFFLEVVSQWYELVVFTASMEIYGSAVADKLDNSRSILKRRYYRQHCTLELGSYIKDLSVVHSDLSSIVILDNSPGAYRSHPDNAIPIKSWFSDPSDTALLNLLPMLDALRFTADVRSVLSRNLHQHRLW

Scp1 F106E mutant = assay: pNPP assay, Scp1 F106E mutant; format: biochemical, human
Outline: as §1

Cc1c(OCC(F)(F)F)ccnc1C[S+]([O-])c1nc2ccccc2[nH]1 (stereo not drawn) [lansoprazole]
inhibition of Scp1 (Scp1 [1]): no inhibition; also recorded: does not inhibit

COCCCOc1ccnc(C[S+]([O-])c2nc3ccccc3[nH]2)c1C (stereo not drawn) [rabeprazole]
IC50 (Scp1 [2]): 9 ± 3 µM
Ki (Scp1 [2]): 5 ± 1 µM
mechanism of inhibition (Scp1 [2]; CTD-derived phosphorylated peptide as the substrate): competitive inhibitor
melting temperature of Scp1 in the presence of the compound (Scp1 [3]): 59.1 °C
change of IC50 versus wildtype Scp1 (Scp1 V127A mutant): moderately increased IC50
change of IC50 versus wildtype Scp1 (Scp1 K157A mutant): moderately increased IC50
loss of inhibition versus wildtype Scp1 [4]: at least 10 fold
inhibition of λPPase [5]: no inhibition
IC50 (Scp1 [6]): 4 ± 0.7 µM
mechanism of inhibition (Scp1 [6]; against pNPP): mixed inhibitor
Ki′ (Scp1 [6]; pNPP as the substrate, steady-state kinetics): 10 ± 2 µM
inhibition of Fcp1 (S. pombe Fcp1): no inhibition
change of IC50 versus wildtype Scp1 (Scp1 L155A mutant): moderately increased IC50
inhibition of Dullard (human Dullard): no inhibition
increase of IC50 versus wildtype Scp1 (Scp1 F106E mutant): at least 10 fold

COCCCOc1ccnc(CS(=O)(=O)c2nc3ccccc3[nH]2)c1C [Rabeprazole sulfone]
inhibition of Scp1 (Scp1 [1]): did not show any inhibition

COCCCOc1cc[n+]([O-])c(C[S+]([O-])c2nc3ccccc3[nH]2)c1C (stereo not drawn) [Rabeprazole N-oxide]
inhibition of Scp1 (Scp1 [1]): no inhibition
